We go through nine compounds from ChEMBL document CHEMBL1122831, “Synthesis and structure-activity relationships of novel arylfluoroquinolone antibacterial agents” (1985).

≈ marks a conversion by molar mass, not a printed value.

What all share (assay type): functional
One assay relates to Klebsiella pneumoniae. Kind of assay: Minimum inhibition concentration in vitro determined against Klebsiella pneumoniae 8045. A digest of the protocol:
(§1)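 Agar dilution on brain-heart infusion (BHI) agar with twofold dilutions from a 2000 µg/mL stock, giving final test concentrations of 200-0.005 µg/mL. Organisms were grown overnight in BHI broth at 36 °C, and about 10⁴ organisms were inoculated per plate. Plates were incubated 18 h at 36 °C. MIC was the lowest concentration with no visible growth.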

Another assay deals with Klebsiella aerogenes. The assay can be described thus: Minimum inhibition concentration in vitro determined against Enterobacteri aerogenes ATCC 13048. The essentials:
as §1

Assay [1] deals with Staphylococcus aureus. Kind of assay: Minimum inhibition concentration in vitro determined against Staphylococcus aureus CMX 686B. The essentials: as §1
Assay [2] concerns Staphylococcus epidermidis. Kind of assay: Minimum inhibition concentration in vitro determined against Staphylococcus epidermidis 3519. The essentials: as §1
The test system of assay [3] is Staphylococcus aureus. The assay can be described thus: Minimum inhibition concentration in vitro determined against Staphylococcus aureus ATCC 6538P. The essentials: as §1
In the next assay the test system is Enterococcus faecium. The assay can be described thus: Minimum inhibition concentration in vitro determined against Streptococcus faecium ATCC 8043. A digest of the protocol:
as §1

The subject of the next assay is Escherichia coli. Kind of assay: Minimum inhibition concentration in vitro determined against Escherichia coli juhl. The settings on record: Escherichia coli; read-out: MIC. A digest of the protocol: as §1
The subject of the next assay is Streptococcus pyogenes. The assay can be described thus: Minimum inhibition concentration in vitro determined against Streptococcus pyogenes 930. A digest of the protocol: as §1
A further assay has as its system Acinetobacter. The assay can be described thus: Minimum inhibition concentration in vitro determined against Acinetobacter sp CMX669. The essentials: as §1
Assay [4] has as its system Pseudomonas aeruginosa. Kind of assay: Minimum inhibition concentration in vitro determined against Pseudomona aeruginosa 5007. A digest of the protocol:
as §1

Assay [5] has as its system Pseudomonas aeruginosa. The assay can be described thus: Minimum inhibition concentration in vitro determined against Pseudomona aeruginosa K799/WT. The essentials: as §1

For `CNC1CCN(c2cc3c(cc2F)c(=O)c(C(=O)O)cn3-c2ccc(F)cc2)C1` (centres undefined), the MIC in the assay with Klebsiella pneumoniae was found to be 0.78 µg/mL (≈ 1.95 µM); against Klebsiella aerogenes, 3.1 µg/mL (≈ 7.76 µM); with Staphylococcus aureus [1], 3.1 µg/mL (≈ 7.76 µM); in [2] it was 6.2 µg/mL (≈ 15.5 µM); with Staphylococcus aureus [3], 3.1 µg/mL (≈ 7.76 µM); with Enterococcus faecium it was 25 µg/mL (≈ 62.6 µM). Further, the minimal inhibitory concentration (MIC) in the assay on Escherichia coli was found to be 3.1 µg/mL (≈ 7.76 µM); in the assay on Streptococcus pyogenes it was 12.5 µg/mL (≈ 31.3 µM); against Acinetobacter, 6.2 µg/mL (≈ 15.5 µM); in the assay with Pseudomonas aeruginosa [4], 50 µg/mL (≈ 125 µM); in the assay on Pseudomonas aeruginosa [5] it was 50 µg/mL (≈ 125 µM).
Take `O=C(O)c1cn(-c2ccc(F)cc2)c2cc(N3CCCNCC3)c(F)cc2c1=O`: the MIC in the assay with Klebsiella pneumoniae worked out at 0.1 µg/mL (≈ 0.25 µM); against Klebsiella aerogenes, 0.39 µg/mL (≈ 0.976 µM); in the assay with Staphylococcus aureus [1] it was 0.78 µg/mL (≈ 1.95 µM); in assay [2], 1.56 µg/mL (≈ 3.91 µM); in the assay with Staphylococcus aureus [3], 0.78 µg/mL (≈ 1.95 µM); against Enterococcus faecium, 12.5 µg/mL (≈ 31.3 µM). In addition, the MIC in the assay on Escherichia coli worked out at 0.2 µg/mL (≈ 0.501 µM); in the assay with Streptococcus pyogenes, 6.2 µg/mL (≈ 15.5 µM); in the assay on Acinetobacter, 1.56 µg/mL (≈ 3.91 µM); in the assay with Pseudomonas aeruginosa [4], 1.56 µg/mL (≈ 3.91 µM); in the assay with Pseudomonas aeruginosa [5], 3.1 µg/mL (≈ 7.76 µM).
For `CC(C)N(C)c1cc2c(cc1F)c(=O)c(C(=O)O)cn2-c1ccc(F)cc1`, the MIC in the assay on Klebsiella pneumoniae is 3.1 µg/mL (≈ 8.33 µM); against Klebsiella aerogenes it was 6.2 µg/mL (≈ 16.7 µM); in the assay with Staphylococcus aureus [1], 0.78 µg/mL (≈ 2.09 µM); in assay [2], 1.56 µg/mL (≈ 4.19 µM); against Staphylococcus aureus [3], 0.78 µg/mL (≈ 2.09 µM); against Enterococcus faecium it was 12.5 µg/mL (≈ 33.6 µM). Moreover, the MIC in the assay with Escherichia coli came to 6.2 µg/mL (≈ 16.7 µM); against Streptococcus pyogenes, 12.5 µg/mL (≈ 33.6 µM); in the assay with Acinetobacter, 12.5 µg/mL (≈ 33.6 µM); with Pseudomonas aeruginosa [4] it was 100 µg/mL (≈ 269 µM); in the assay with Pseudomonas aeruginosa [5], 50 µg/mL (≈ 134 µM).
Regarding `CC(=O)N1CCN(c2cc3c(cc2F)c(=O)c(C(=O)O)cn3-c2ccc(F)cc2)CC1`, the minimum inhibitory concentration (MIC) with Klebsiella pneumoniae turned out to be 1.56 µg/mL (≈ 3.65 µM); in the assay with Klebsiella aerogenes it was 3.1 µg/mL (≈ 7.25 µM); against Staphylococcus aureus [1] it was 0.2 µg/mL (≈ 0.468 µM); in [2], 0.78 µg/mL (≈ 1.82 µM); in the assay on Staphylococcus aureus [3], 0.2 µg/mL (≈ 0.468 µM); in the assay with Enterococcus faecium it was 3.1 µg/mL (≈ 7.25 µM). Besides, the minimal inhibitory concentration (MIC) stood at 1.56 µg/mL (≈ 3.65 µM) with Escherichia coli; 1.56 µg/mL (≈ 3.65 µM) against Streptococcus pyogenes; 12.5 µg/mL (≈ 29.2 µM) in the assay on Acinetobacter; 12.5 µg/mL (≈ 29.2 µM) against Pseudomonas aeruginosa [4]; 12.5 µg/mL (≈ 29.2 µM) with Pseudomonas aeruginosa [5].
On to `CN1CCN(c2cc3c(cc2F)c(=O)c(C(=O)O)cn3-c2ccc(F)cc2)CC1=O`, for which the MIC in the assay on Klebsiella pneumoniae came to 0.2 µg/mL (≈ 0.484 µM); in the assay with Klebsiella aerogenes it was 0.39 µg/mL (≈ 0.943 µM); against Staphylococcus aureus [1], 0.2 µg/mL (≈ 0.484 µM); in assay [2], 0.2 µg/mL (≈ 0.484 µM); against Staphylococcus aureus [3] it was 0.1 µg/mL (≈ 0.242 µM); against Enterococcus faecium, 0.78 µg/mL (≈ 1.89 µM). Besides, the MIC with Escherichia coli turned out to be 0.39 µg/mL (≈ 0.943 µM); with Streptococcus pyogenes, 0.39 µg/mL (≈ 0.943 µM); in the assay on Acinetobacter, 0.39 µg/mL (≈ 0.943 µM); against Pseudomonas aeruginosa [4], 1.56 µg/mL (≈ 3.77 µM); against Pseudomonas aeruginosa [5], 0.78 µg/mL (≈ 1.89 µM).
On to `O=C1CN(c2cc3c(cc2F)c(=O)c(C(=O)O)cn3-c2ccc(F)cc2)CCN1`, for which the MIC turned out to be 0.39 µg/mL (≈ 0.977 µM) in the assay on Klebsiella pneumoniae; 1.56 µg/mL (≈ 3.91 µM) against Klebsiella aerogenes; 0.39 µg/mL (≈ 0.977 µM) against Staphylococcus aureus [1]; 0.78 µg/mL (≈ 1.95 µM) in assay [2]; 0.2 µg/mL (≈ 0.501 µM) against Staphylococcus aureus [3]; 1.56 µg/mL (≈ 3.91 µM) against Enterococcus faecium. Moreover, the MIC in the assay on Escherichia coli came out at 0.39 µg/mL (≈ 0.977 µM); with Streptococcus pyogenes, 0.78 µg/mL (≈ 1.95 µM); against Acinetobacter, 12.5 µg/mL (≈ 31.3 µM); with Pseudomonas aeruginosa [4], 6.2 µg/mL (≈ 15.5 µM); in the assay on Pseudomonas aeruginosa [5], 3.1 µg/mL (≈ 7.76 µM).
On to `O=C(O)c1cn(-c2ccc(F)cc2)c2cc(N3CCC(O)CC3)c(F)cc2c1=O`, for which the MIC is 0.39 µg/mL (≈ 0.974 µM) in the assay with Klebsiella pneumoniae; 1.56 µg/mL (≈ 3.9 µM) in the assay with Klebsiella aerogenes; 0.1 µg/mL (≈ 0.25 µM) against Staphylococcus aureus [1]; 0.39 µg/mL (≈ 0.974 µM) in assay [2]; 0.1 µg/mL (≈ 0.25 µM) in the assay on Staphylococcus aureus [3]; 1.56 µg/mL (≈ 3.9 µM) with Enterococcus faecium. Besides, the MIC with Escherichia coli was 0.39 µg/mL (≈ 0.974 µM); against Streptococcus pyogenes, 1.56 µg/mL (≈ 3.9 µM); against Acinetobacter it was 1.56 µg/mL (≈ 3.9 µM); in the assay with Pseudomonas aeruginosa [4], 6.2 µg/mL (≈ 15.5 µM); in the assay with Pseudomonas aeruginosa [5], 3.1 µg/mL (≈ 7.74 µM).
For the compound `O=C(O)c1cn(-c2ccc(F)cc2)c2cc(N3CCSCC3)c(F)cc2c1=O`, the MIC against Klebsiella pneumoniae turned out to be 0.39 µg/mL (≈ 0.969 µM); against Klebsiella aerogenes it was 0.78 µg/mL (≈ 1.94 µM); in the assay with Staphylococcus aureus [1], 0.05 µg/mL (≈ 0.124 µM); in assay [2] it was 0.1 µg/mL (≈ 0.248 µM); against Staphylococcus aureus [3], 0.05 µg/mL (≈ 0.124 µM); against Enterococcus faecium it was 0.78 µg/mL (≈ 1.94 µM). In addition, the MIC in the assay on Escherichia coli was 0.78 µg/mL (≈ 1.94 µM); in the assay with Streptococcus pyogenes, 0.78 µg/mL (≈ 1.94 µM); in the assay on Acinetobacter it was 0.78 µg/mL (≈ 1.94 µM); against Pseudomonas aeruginosa [4], 3.1 µg/mL (≈ 7.7 µM); against Pseudomonas aeruginosa [5], 3.1 µg/mL (≈ 7.7 µM).
`NC1CCN(c2cc3c(cc2F)c(=O)c(C(=O)O)cn3-c2ccc(F)cc2)C1` (centres undefined): the MIC against Klebsiella pneumoniae is 0.02 µg/mL (≈ 0.0519 µM); against Klebsiella aerogenes it was 0.05 µg/mL (≈ 0.13 µM); with Staphylococcus aureus [1], 0.05 µg/mL (≈ 0.13 µM); in assay [2] it was 0.05 µg/mL (≈ 0.13 µM); in the assay on Staphylococcus aureus [3] it was 0.05 µg/mL (≈ 0.13 µM); with Enterococcus faecium it was 0.78 µg/mL (≈ 2.02 µM). The MIC with Escherichia coli was determined as 0.02 µg/mL (≈ 0.0519 µM); with Streptococcus pyogenes, 0.1 µg/mL (≈ 0.259 µM); with Acinetobacter, 0.2 µg/mL (≈ 0.519 µM); in the assay with Pseudomonas aeruginosa [4] it was 0.2 µg/mL (≈ 0.519 µM); in the assay on Pseudomonas aeruginosa [5], 0.2 µg/mL (≈ 0.519 µM).

What is called MIC is the least concentration at which growth counts as inhibited.
